The source of these data is ChEMBL document CHEMBL4823323, “Monocyclic Nitro-heteroaryl Nitrones with Dual Mechanism of Activation: Synthesis and Antileishmanial Activity” (ACS Med Chem Lett, 2021).

The source made the active and inactive calls. The rule behind the calls is not given here.

In series [1] the test system is Leishmania donovani. As to the kind of experiment: Antileishmanial activity against wild type Leishmania donovani promastigotes incubated for 72 hrs by resazurin dye based assay. In kind it is functional, organism-based. Put shortly: (§1)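 IC50 is the mean ± standard error of three independent experiments, each run in triplicate.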
Background: Alamar Blue is a resazurin reagent that responds to reducing activity.

For series [2], the system named is Leishmania donovani. Briefly: Antileishmanial activity against Leishmania donovani LdBOB derived from MHOM/SD/62/1 S-CL2D promastigotes overexpressing NTR2 incubated for 72 hrs by resazurin dye based assay. The series is classed as functional, organism-based. An outline of the steps: as §1
In series [3] the test system is Leishmania donovani. Briefly: Selectivity index, ratio of IC50 for antileishmanial activity against wild type Leishmania donovani promastigotes to IC50 for antileishmanial activity against Leishmania donovani LdBOB derived from MHOM/SD/62/1 S-CL2D promastigotes overexpressing NTR2. In kind it is functional.
Series [4] can be described thus: Cytotoxicity against BALB/c mouse peritoneal macrophages assessed as reduction in cell viability incubated for 72 hrs by resazurin dye based fluorescence assay. On the set-up: species or system Peritoneal macrophage. An outline of the steps: (§2)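 CC50 values are means of three independent experiments, each in triplicate, ± standard error; selectivity index taken as macrophage CC50 divided by intracellular amastigote EC50.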

Series [5] concerns Leishmania amazonensis. As to the kind of experiment: Antileishmanial activity against Leishmania amazonensis MHOM/BR/77/LTB 0016 promastigotes assessed as inhibition of parasite growth incubated for 72 hrs by resazurin dye based assay. The conditions noted are these: MHOM/BR/77/LTB 0016, 72 h. The series is classed as functional, organism-based. Put shortly:
(§3)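 Values are averages of three independent experiments run in triplicate ± standard error.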

The subject of series [6] is Leishmania infantum. Briefly: Antileishmanial activity against Leishmania infantum MHOM/MA/67/ITMAP-263 promastigotes assessed as inhibition of parasite growth incubated for 72 hrs by resazurin dye based assay. Conditions: MHOM/MA/67/ITMAP-263, 72 h. In kind it is functional, organism-based. Put shortly:
as §3

Series [7] in a line: Electrochemical behavior of the compound in aprotic medium assessed as redox potential using glassy carbon electrode by cyclic voltammetry analysis. In kind it is physicochemical.
Series [8] has as its system Leishmania donovani. As to the kind of experiment: Antileishmanial activity against Leishmania donovani LdBOB derived from MHOM/SD/62/1 S-CL2D promastigotes overexpressing NTR1 incubated for 72 hrs by resazurin dye based assay. The series is classed as functional, organism-based. Put shortly: as §1
Series [9] has as its system Leishmania donovani. As to the kind of experiment: Selectivity index, ratio of IC50 for antileishmanial activity against wild type Leishmania donovani promastigotes to IC50 for antileishmanial activity against Leishmania donovani LdBOB derived from MHOM/SD/62/1 S-CL2D promastigotes overexpressing NTR1. The series is classed as functional.
Series [10] deals with Leishmania amazonensis. Briefly: Antileishmanial activity against intracellular Leishmania amazonensis MHOM/BR/77/LTB 0016 amastigotes infected in BALB/c mouse peritoneal macrophage assessed as reduced parasite growth incubated for 72 hrs by PANOTIC staining based assay. In kind it is functional, organism-based. Conditions: MHOM/BR/77/LTB 0016, Peritoneal macrophage. An outline of the steps:
as §3

In series [11] the test system is Peritoneal macrophage. As to the kind of experiment: Induction of ROS production in mouse peritoneal macrophages at EC50 concentration measured upto 4 hrs by H2DCFDA probe based fluorescence analysis. In kind it is functional, cell-based. Conditions: time hrs <=4. An outline of the steps:
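Murine peritoneal macrophages incubated 4 h with 0.5×, 1× and 2× EC50 of compounds (concentrations taken from the anti-promastigote assay); ROS quantified with H2DCFDA; means ± SD, n=3.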

Series [12] has as its system Leishmania amazonensis. Briefly: Induction of ROS production in Leishmania amazonensis promastigotes measured by H2DCFDA probe based fluorescence analysis. Conditions: time hrs <=4. In kind it is functional. An outline of the steps: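 L. amazonensis promastigotes exposed to compounds at concentrations based on the anti-promastigote EC50, with ROS followed kinetically over 4 h using H2DCFDA fluorescence; means ± SD, n=3.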

A short description of series [13]: Selectivity index, ratio of CC50 for cytotoxicity against BALB/c mouse peritoneal macrophages assessed as reduction in cell viability incubated for 72 hrs by resazurin dye based fluorescence assay to IC50 for antileishmanial activity against intracellular Leishmania amazonensis MHOM/BR/77/LTB 0016 amastigotes infected in BALB/c mouse peritoneal macrophage. In kind it is toxicity. Conditions: read-out: Selectivity Index. An outline of the steps:
as §2

`C[C@]1(COc2ccc(N3CCC(Oc4ccc(OC(F)(F)F)cc4)CC3)cc2)Cn2cc([N+](=O)[O-])nc2O1` [DELAMANID]: the IC50 (commonly the concentration that inhibits the measured activity by half) in series [1] is 0.0015 µM; in series [2], 0.00012 µM. For the same compound, the Ratio IC50 in series [3] was found to be 12.5.

Turning to `C/[N+]([O-])=C/c1cccs1`, in series [4], the CC50 (usually the concentration at which the toxic effect on the cells reaches its halfway point) at 72 h was greater than 100 µM. Besides, the IC50 in series [5] and in series [6] was greater than 100 µM throughout.

For the compound `O=Cc1ccco1` [FURFURAL], the IC50 in series [5] and in series [6] was greater than 100 µM throughout.

Take `O=Cc1cccs1` [2-THIOPHENENECARBOXALDEHYDE]: the IC50 in series [5] and in [6] was greater than 100 µM each time.

On to `C/[N+]([O-])=C\c1ccc([N+](=O)[O-])cc1`, for which the CC50 at 72 h in series [4] was greater than 100 µM. In addition, the IC50 in series [5] and in [6] was greater than 100 µM each time. Also, the Activity in [7] is listed as -0.68 V.

`CC1CS(=O)(=O)CCN1/N=C/c1ccc([N+](=O)[O-])o1` (stereo not drawn) [NIFURTIMOX]: the concentration for half-maximal inhibition (IC50) in series [1] came to 1.89 µM; in [8], 0.11 µM. Further, the Ratio IC50 in series [9] came to 17.

For `C/[N+]([O-])=C/c1ccco1`, the CC50 at 72 h in series [4] was greater than 100 µM. Moreover, the IC50 in series [5] and in series [6] was greater than 100 µM each time.

For `C/[N+]([O-])=C/c1ccc([N+](=O)[O-])s1`, the IC50 in series [1] was found to be 1.12 µM; in series [5], 9.72 µM; in [10] it was 3.81 µM; in series [6], 3.45 µM; in series [8], 0.24 µM; in [2] it was 0.25 µM. Also, the CC50 at 72 h in series [4] turned out to be 24.2 µM. The Ratio IC50 was 4.6 in [9] and 4.5 in series [3]. Moreover, the result in series [11] and in [12] was inactive. Moreover, the Activity in series [7] is given as -0.61 V. Further, the selectivity ratio at 72 h in series [13] was 6.
